Data: ChEMBL document CHEMBL4342526, “Exploration of the Structural Space in 4(3H)-Quinazolinone Antibacterials” (J Med Chem, 2020)
Converted amounts (≈) assume the structure as drawn.

How the values were obtained:
[1] = test system: Staphylococcus aureus; assay: Antibacterial activity against Staphylococcus aureus ATCC 29213 measured after 16 to 20 hrs by microdilution method; assay type: functional
How it was run: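 CLSI broth microdilution: two-fold serial dilutions in triplicate in cation-adjusted Mueller–Hinton broth with 2% NaCl, inoculum 5 × 10^5 CFU/mL, incubated at 37 °C for 16–20 h. MIC is the lowest concentration preventing visible growth.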

[2] = Selectivity index, ratio of IC50 for human HeLa cells to MIC for clindamycin/erythromycin/spectinomycin-resistant mec-positive Staphylococcus aureus NRS70; assay type: toxicity
How it was run: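 HeLa cytotoxicity by XTT assay in triplicate, IC50 by nonlinear regression; ratio IC50 over broth microdilution MIC against NRS70.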

[3] = test system: Staphylococcus aureus; assay: Antibacterial activity against multi-drug resistant mecA-positive Staphylococcus aureus NRS119 measured after 16 to 20 hrs by microdilution method; assay type: functional
How it was run: (§1)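 CLSI broth microdilution; two-fold serial compound dilutions in triplicate in cation-adjusted Mueller–Hinton broth with 2% NaCl, inoculum 5 × 10^5 CFU/mL; 37 °C for 16–20 h; MIC = lowest concentration with no visible growth.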

[4] = test system: Staphylococcus aureus; assay: Antibacterial activity against multi-drug resistant mecA-positive Staphylococcus aureus ATCC 27660 measured after 16 to 20 hrs by microdilution method; assay type: functional; how it was run: as §1
[5] = test system: Staphylococcus aureus; assay: Antibacterial activity against multi-drug resistant mec-positive Staphylococcus aureus USA300 measured after 16 to 20 hrs by microdilution method; assay type: functional; how it was run: as §1
[6] = test system: Staphylococcus aureus; assay: Antibacterial activity against Staphylococcus aureus ATCC 29213 measured after 16 to 20 hrs in presence of bovine serum albumin by microdilution method; assay type: functional
How it was run: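 S. aureus ATCC29213 MIC was run by CLSI microdilution in cation-adjusted Mueller–Hinton broth plus 2% NaCl, with and without 0.5% bovine serum albumin. Compounds were two-fold serially diluted in triplicate, inoculum was 5 × 10^5 CFU/mL, and plates were incubated at 37 °C for 16–20 h. The endpoint was the lowest concentration with no visible growth.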

[7] = Protein binding in human plasma at 10 uM measured after 6 hrs UV-UPLC based rapid equilibrium dialysis method; assay type: ADME, cell-free
How it was run: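 Rapid equilibrium dialysis: human plasma was cleared by centrifugation and spiked from a 1 mM DMSO stock to a final 10 μM, against 0.1 M PBS pH 7.4. Dialysis ran 6 h at 37 °C with orbital shaking. Buffer (free) and plasma (total) aliquots were mixed with internal standard in acetonitrile and measured by UPLC-UV at 285 nm. B% = (Cp−Cf)/Cp×100.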

[8] = test system: Staphylococcus aureus; assay: Antibacterial activity against clindamycin/erythromycin/spectinomycin-resistant mec-positive Staphylococcus aureus NRS70 measured after 16 to 20 hrs by microdilution method; assay type: functional; how it was run: as §1
[9] = test system: HeLa; assay: Cytotoxicity against human HeLa cells assessed as reduction in cell viability measured after 16 hrs by XTT assay; assay type: cell-based
How it was run: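 HeLa cells (ATCC CCL-2), run in triplicate. Viability was read by XTT, and IC50 was obtained by nonlinear regression.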

Compound | MIC [1] [µg/mL] | other results
O=C(O)c1cccc(-n2c(/C=C/c3ccc(=O)[nH]c3)nc3ccccc3c2=O)c1 | > 128 | 
O=C(O)c1cccc(-n2c(/C=C/c3cc(Cl)cs3)nc3ccccc3c2=O)c1 | 4 (≈ 9.78 µM) | selectivity ratio [2]: 70; MIC [3]: 1 µg/mL (≈ 2.45 µM); MIC [4]: 2 µg/mL (≈ 4.89 µM); MIC [5]: 4 µg/mL (≈ 9.78 µM); MIC [6]: 32 µg/mL; PPB [7]: > 99.9%; MIC [8]: 2 µg/mL (≈ 4.89 µM); IC50 [9]: 140 µg/mL (≈ 342 µM)
CC(=O)NC[C@H]1CN(c2ccc(N3CCOCC3)c(F)c2)C(=O)O1 [LINEZOLID] | 1 (≈ 2.96 µM) | 
Nc1cccc(-n2c(NCc3ccc(F)cc3)nc3ccccc3c2=O)c1 | 64 (≈ 178 µM) | 
N#Cc1ccc(/C=C/c2nc3ccccc3c(=O)n2-c2cc(F)cc(C(=O)O)c2)cc1 | > 128 | 
N#Cc1ccc(/C=C/c2nc3ccccc3c(=O)n2-c2cc(O)cc(C(=O)O)c2)cc1 | > 128 | 
CC(C(=O)O)n1c(/C=C/c2ccc(C#N)cc2)nc2ccccc2c1=O (stereo not drawn) | 128 (≈ 371 µM) | 
O=C(O)c1cccc(-n2c(/C=C/c3cc[n+]([O-])cc3)nc3ccccc3c2=O)c1 | > 128 | 
N#Cc1ccc(COc2nc3ccccc3c(=O)n2-c2cccc(C(=O)O)c2)cc1 | > 128 | 
COC(=O)c1cccc(-n2c(NCc3ccc(C#N)cc3)nc3ccccc3c2=O)c1 | 16 (≈ 39 µM) | 
O=C(O)c1cccc(-n2c(/C=C/c3ccnc(F)c3)nc3ccccc3c2=O)c1 | > 128 | 
N#Cc1ccc(/C=C/c2nc3ccccc3c(=O)n2-c2cccc(N)c2)cc1 | 0.5 (≈ 1.37 µM) | 
N#Cc1ccc(/C=C/c2nc3ccccc3c(=O)n2-c2cccc(CN3C(=O)c4ccccc4C3=O)c2)cc1 | > 128 | 
N#Cc1ccc(/C=C/c2nc3ccccc3c(=O)n2-c2ccc3nc[nH]c3c2)cc1 | > 128 | 
O=C(O)c1cccc(-n2c(/C=C/c3ccc[nH]c3=O)nc3ccccc3c2=O)c1 | > 128 | 
N#Cc1ccc(/C=C/c2nc3ccccc3c(=O)n2-c2cccc(NC(=O)NCc3cnc[nH]3)c2)cc1 | > 128 | 
CS(=O)(=O)Nc1cccc(-n2c(/C=C/c3ccc(C#N)cc3)nc3ccccc3c2=O)c1 | 0.015 (≈ 0.0339 µM) | 
N#Cc1ccc(/C=C/c2nc3ccccc3c(=O)n2-c2cccc(C(=O)O)c2)cn1 | 64 (≈ 162 µM) | 
N#Cc1ccc(/C=C/c2nc3ccccc3c(=O)n2-c2ccc(F)c(C(=O)O)c2)cc1 | 16 (≈ 38.9 µM) | 
O=C(O)c1cccc(-n2c(/C=C/C3CC3)nc3ccccc3c2=O)c1 | > 128 | 
N#Cc1ccc(/C=C/c2nc3ccccc3c(=O)n2-c2ccccc2[N+](=O)[O-])cc1 | > 128 | 
Nc1cccc(-n2c(N3CCCCC3)nc3ccccc3c2=O)c1 | > 128 | 
O=C(O)c1cccc(-n2c(/C=C/c3ccncc3)nc3ccccc3c2=O)c1 | 64 (≈ 173 µM) | 

Compound | MIC [1] [µg/mL] | other results
N#Cc1ccc(/C=C/c2nc3ccccc3c(=O)n2-c2cccc(NC(=O)C(F)(F)F)c2)cc1 | 2 (≈ 4.34 µM) | selectivity ratio [2]: > 2130; MIC [3]: 1 µg/mL (≈ 2.17 µM); MIC [4]: 0.06 µg/mL (≈ 0.13 µM); MIC [5]: 0.06 µg/mL (≈ 0.13 µM); MIC [6]: 32 µg/mL; PPB [7]: > 99.9%; MIC [8]: 0.06 µg/mL (≈ 0.13 µM); IC50 [9]: > 128 µg/mL
O=c1c2ccccc2nc(NCc2ccc(F)cc2)n1-c1cccc([N+](=O)[O-])c1 | > 128 | 
O=C(O)c1cccc(-n2c(/C=C/c3cccnc3F)nc3ccccc3c2=O)c1 | > 128 | 
O=C(O)c1cccc(-n2c(/C=C/c3cccnc3)nc3ccccc3c2=O)c1 | > 128 | 
O=C(O)c1cccc(-n2c(/C=C/c3nccs3)nc3ccccc3c2=O)c1 | > 128 | 
N#Cc1ccc(/C=C/c2nc3ccccc3c(=O)n2-c2cccc(C#N)c2)cc1 | > 128 | 
N#Cc1ccc(/C=C/c2nc3ccccc3c(=O)n2-c2cccc(C(=O)O)c2)s1 | 4 (≈ 10 µM) | selectivity ratio [2]: 28; MIC [3]: 4 µg/mL (≈ 10 µM); MIC [4]: 4 µg/mL (≈ 10 µM); MIC [5]: 4 µg/mL (≈ 10 µM); MIC [6]: 32 µg/mL; PPB [7]: 99.2%; MIC [8]: 4 µg/mL (≈ 10 µM); IC50 [9]: 110 µg/mL (≈ 275 µM)
N#Cc1ccc(CCc2nc3ccccc3c(=O)n2-c2cccc(C(=O)O)c2)cc1 | 8 (≈ 20.2 µM) | 
N#Cc1ccc(/C=C/c2nc3ccccc3c(=O)n2-c2ccc(F)c(C(=O)O)c2F)cc1 | 64 (≈ 149 µM) | 
COC(=O)c1cccc(-n2c(/C=C/c3ccc(C#N)cc3)nc3ccccc3c2=O)c1O | > 128 | 
N#Cc1ccc(/C=C/c2nc3ccccc3c(=O)n2-c2cccc(C(=O)O)c2O)cc1 | > 128 | 
Nc1cccc(-n2c(N3CCN(c4ccc(Cl)cc4)CC3)nc3ccccc3c2=O)c1 | > 128 | 
COc1ccc(C(=O)O)cc1-n1c(/C=C/c2ccc(C#N)cc2)nc2ccccc2c1=O | > 128 | 
N#Cc1ccc(/C=C/c2nc3ccccc3c(=O)n2-c2cccc(C(=O)O)n2)cc1 | > 128 | 
O=C(O)c1cccc(-n2c(/C=C/c3cccs3)nc3ccccc3c2=O)c1 | 8 (≈ 21.4 µM) | 
N#Cc1ccc(/C=C/c2nc3ccccc3c(=O)n2-c2ccc3[nH]c(=S)[nH]c3c2)cc1 | > 128 | 
CC(=O)NS(=O)(=O)c1cccc(-n2c(/C=C/c3ccc(C#N)cc3)nc3ccccc3c2=O)c1 | 4 (≈ 8.5 µM) | selectivity ratio [2]: 50; MIC [3]: 2 µg/mL (≈ 4.25 µM); PPB [7]: 99.2%; IC50 [9]: 200 µg/mL (≈ 425 µM)
N#Cc1ccc(/C=C/c2nc3ccccc3c(=O)n2-c2cccc(CN)c2)cc1 | 32 (≈ 84.6 µM) | 
O=C(O)c1cccc(-n2c(/C=C/c3cc[nH]c(=O)c3)nc3ccccc3c2=O)c1 | > 128 | 
N#Cc1ccc(/C=C/c2nc3ccccc3c(=O)n2-c2cc(C(=O)O)ccc2O)cc1 | > 128 | 
N#Cc1ccc(/C=C/c2nc3ccccc3c(=O)n2-c2cccnc2)cc1 | > 128 | 
N#Cc1ccc(CNc2nc3ccccc3c(=O)n2-c2cccc(N)c2)cc1 | 8 (≈ 21.8 µM) | 
N#Cc1ccc(/C=C/c2nc3ccccc3c(=O)n2-c2cccc(NC(=O)CN3CCOCC3)c2)cc1 | 32 (≈ 65.1 µM) | 

Compound | MIC [1] [µg/mL] | other results
N#Cc1ccc(/C=C/c2nc3ccccc3c(=O)n2-c2cccc(NC(=O)NCCc3cnc[nH]3)c2)cc1 | 16 (≈ 31.9 µM) | 
O=C(O)c1cccc(-n2c(SCc3ccccc3)nc3ccccc3c2=O)c1 | 0.25 (≈ 0.644 µM) | selectivity ratio [2]: > 128; MIC [3]: 1 µg/mL (≈ 2.57 µM); MIC [5]: 1 µg/mL (≈ 2.57 µM); MIC [6]: 4 µg/mL; PPB [7]: > 99.9%; MIC [8]: 0.5 µg/mL (≈ 1.29 µM); IC50 [9]: > 64 µg/mL
N#Cc1ccc(/C=C/c2nc3ccccc3c(=O)n2-c2cccc(CNC(=O)C(F)(F)F)c2)cc1 | 0.5 (≈ 1.05 µM) | selectivity ratio [2]: 2; MIC [4]: 64 µg/mL (≈ 135 µM); MIC [5]: 4 µg/mL (≈ 8.43 µM); MIC [6]: 8 µg/mL; PPB [7]: > 99.9%; MIC [8]: 64 µg/mL (≈ 135 µM); IC50 [9]: 150 µg/mL (≈ 316 µM)
N#Cc1ccc(/C=C/c2nc3ccccc3c(=O)n2-c2cc(C(=O)O)ccn2)cc1 | > 128 | 
O=C(O)c1cccc(-n2c(/C=C/c3ccsc3)nc3ccccc3c2=O)c1 | 32 (≈ 85.5 µM) | 
CNCCC(=O)Nc1cccc(-n2c(/C=C/c3ccc(C#N)cc3)nc3ccccc3c2=O)c1 | > 128 | 
N#Cc1ccc(/C=C/c2nc3ccccc3c(=O)n2-c2ccc([N+](=O)[O-])cc2)cc1 | > 128 | 
N#Cc1ccc(/C=C/c2nc3ccccc3c(=O)n2-c2cccc(C(=O)O)c2F)cc1 | 8 (≈ 19.4 µM) | 
N#Cc1ccc(/C=C/c2nc3ccccc3c(=O)n2-c2cc(C(=O)O)ccc2C(F)(F)F)cc1 | > 128 | 
N#Cc1ccc(CNc2nc3ccccc3c(=O)n2-c2cccc(C(=O)O)c2)cc1 | > 128 | 
O=C(O)c1cccc(-n2c(/C=C/c3ccc(Cl)s3)nc3ccccc3c2=O)c1 | 0.5 (≈ 1.22 µM) | selectivity ratio [2]: 360; MIC [4]: 0.5 µg/mL (≈ 1.22 µM); MIC [5]: 1 µg/mL (≈ 2.45 µM); MIC [6]: 4 µg/mL; PPB [7]: 99.3%; MIC [8]: 0.5 µg/mL (≈ 1.22 µM); IC50 [9]: 180 µg/mL (≈ 440 µM)
C#Cc1ccc(/C=C/c2nc3ccccc3c(=O)n2-c2cccc(C(=O)O)c2)cc1 | 0.03 (≈ 0.0764 µM) | selectivity ratio [2]: > 256; MIC [3]: 0.125 µg/mL (≈ 0.319 µM); MIC [4]: 0.125 µg/mL (≈ 0.319 µM); MIC [5]: 0.03 µg/mL (≈ 0.0764 µM); MIC [6]: 0.25 µg/mL; IC50 [9]: > 128 µg/mL
COC(=O)c1cccc(-n2c(NCc3ccc(F)cc3)nc3ccccc3c2=O)c1 | > 128 | 
COC(=O)c1cccc(-n2c(/C=C/c3ccc(C#N)cc3)nc3ccccc3c2=O)n1 | > 128 | 
O=c1c2ccccc2nc(N2CCCCC2)n1-c1cccc([N+](=O)[O-])c1 | > 128 | 
N#Cc1ccc(/C=C/c2nc3ccccc3c(=O)n2-c2ccc(N)cc2)cc1 | > 128 | 
N#Cc1ccc(/C=C/c2nc3ccccc3c(=O)n2-c2ccc3[nH]c(=O)[nH]c3c2)cc1 | > 128 | 
N#Cc1ccc(/C=C/c2nc3ccccc3c(=O)n2-c2cccc(N=[N+]=[N-])c2)cc1 | 16 (≈ 41 µM) | 
O=C(O)c1cccc(-n2c(/C=C/c3cncs3)nc3ccccc3c2=O)c1 | > 128 | 
N#Cc1ccc(CNc2nc3ccccc3c(=O)n2-c2cccc([N+](=O)[O-])c2)cc1 | > 128 | 
N#Cc1ccc(/C=C/c2nc3ccccc3c(=O)n2-c2ccccc2C(=O)O)cc1 | 32 (≈ 81.3 µM) | 
N#Cc1ccc(/C=C/c2nc3ccccc3c(=O)n2CCC(=O)O)cc1 | > 128 | 
